{"data": "Published values collected from several papers", "target": "Casein kinase I isoform alpha-like (CSNK1A1L, Homo sapiens, UniProt Q8N752)", "Residues used in one study (Q8N752 1-337)": "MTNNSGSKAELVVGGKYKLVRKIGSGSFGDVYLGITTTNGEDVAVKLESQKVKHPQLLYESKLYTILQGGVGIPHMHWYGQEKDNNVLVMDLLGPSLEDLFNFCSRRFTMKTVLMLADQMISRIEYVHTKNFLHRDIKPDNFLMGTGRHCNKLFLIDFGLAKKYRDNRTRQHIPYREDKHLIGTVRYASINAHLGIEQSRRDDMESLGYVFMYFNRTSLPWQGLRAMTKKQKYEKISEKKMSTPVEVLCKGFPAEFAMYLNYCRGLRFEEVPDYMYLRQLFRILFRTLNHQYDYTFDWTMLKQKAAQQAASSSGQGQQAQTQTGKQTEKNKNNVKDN", "note": "Each line is one published result; the experiments were not run side by side."}
{"SMILES": "C[C@@H](c1ccc(-n2cnc3c(N)ncnc32)cc1)N1CCc2nn(C)c(Cc3ccccc3)c2C1=O", "assay": "binding, competition with immobilised ligand", "conditions": "0.1 µM", "remaining binding [%]": 91}
{"SMILES": "Cc1c[nH]c2nccc(Oc3c(F)cc(Nc4cc(Cl)nc(N)n4)cc3F)c12", "assay": "cell-free assay, competition with immobilised ligand", "conditions": "0.1 µM", "remaining binding [%]": 89}
{"SMILES": "COc1cnc(Nc2cccc(S(N)(=O)=O)c2)nc1N1CCN(c2ccccc2)CC1", "assay": "binding, competition with immobilised ligand", "conditions": "1 µM", "remaining binding [%]": 96}
{"SMILES": "c1cncc(-c2cccc(Nc3nccc(NC4CCCCC4)n3)c2)c1", "assay": "binding, competition with immobilised ligand", "conditions": "10 µM", "remaining binding [%]": 92}
{"SMILES": "CC(C)CC(=O)N1CCc2nc(-c3ccc(Br)cc3)nc(N(C)Cc3ccccc3)c2C1", "assay": "cell-free assay, competition with immobilised ligand", "conditions": "0.1 µM", "remaining binding [%]": 100}
{"SMILES": "O=C(Nc1c[nH]nc1C(=O)NC1CCNCC1)c1cc(F)cc(F)c1", "assay": "binding, competition with immobilised ligand", "conditions": "1 µM", "remaining binding [%]": 84}
{"SMILES": "O=C(c1ccc(Nc2nccc(-c3cc4ccccc4s3)n2)cc1)N1CCC(N2CCCC2)CC1", "assay": "binding, competition with immobilised ligand", "conditions": "1 µM", "remaining binding [%]": 98}
{"SMILES": "C=CC(=O)N1CCC(C(=O)NCC(=O)N2CCN(c3nc(-c4cnc(N)nc4C(F)F)nc(N4CCOCC4)n3)CC2)CC1", "assay": "binding, competition with immobilised ligand", "conditions": "1 µM", "remaining binding [%]": 100}
{"SMILES": "N#Cc1ccc(Nc2ccc3[nH]c(=O)[nH]c3c2)c(Cl)c1", "assay": "cell-free assay, competition with immobilised ligand", "conditions": "1 µM", "remaining binding [%]": 100}
{"SMILES": "CN(c1nccc(-c2cnn3ncccc23)n1)C1CC1", "assay": "binding", "conditions": "1 µM", "remaining binding [%]": 100}
{"SMILES": "CN(C)C(=O)Cn1cc(-c2nc([C@@](C)(c3ccc(-c4cnc(N)nc4)cc3)C3CC3)no2)cn1", "assay": "cell-free assay, competition with immobilised ligand", "conditions": "1 µM", "remaining binding [%]": 100}
{"SMILES": "c1cnn2ncc(-c3ccnc(N4CCC45COC5)n3)c2c1", "assay": "binding", "conditions": "1 µM", "remaining binding [%]": 68}
{"SMILES": "O=C(c1ccc(Nc2ncc(Cl)c(-c3cc4ccccc4s3)n2)cc1)N1CCC(N2CCCC2)CC1", "assay": "binding, competition with immobilised ligand", "conditions": "1 µM", "remaining binding [%]": 100}
{"SMILES": "N[C@H]1CCN(c2nccc(-c3cnn4ncccc34)n2)C1", "assay": "binding", "conditions": "1 µM", "remaining binding [%]": 100}
{"SMILES": "CNCc1ccccc1-c1csc([C@@H](C)Nc2nc(C)nc3cc(OC)c(OC)cc23)c1", "assay": "cell-free assay, competition with immobilised ligand", "conditions": "1 µM", "remaining binding [%]": 100}
{"SMILES": "C[C@@H]1CCN(c2nccc(-c3cnn4ncccc34)n2)C1", "assay": "binding", "conditions": "1 µM", "remaining binding [%]": 81}
{"SMILES": "CNC(=O)[C@@H]1CC[C@@H](n2c(-c3ccc4cnccc4c3)nc3ccc(C(=O)NCc4cccc(C(N)=O)c4)cc32)C1", "assay": "binding, competition with immobilised ligand", "conditions": "1 µM", "remaining binding [%]": 100}
{"SMILES": "CC1CCCN1c1nccc(-c2cnn3ncccc23)n1 (stereo not drawn)", "assay": "binding", "conditions": "1 µM", "remaining binding [%]": 100}
{"SMILES": "O=C(NCCCN1CCOCC1)c1ccc(Nc2nccc(-c3cc4ccccc4s3)n2)cc1", "assay": "binding, competition with immobilised ligand", "conditions": "1 µM", "remaining binding [%]": 91}
{"SMILES": "CCC(=N\\O)/C(C)=C/c1ccc(F)cc1", "assay": "cell-free assay, competition with immobilised ligand", "conditions": "1 µM", "remaining binding [%]": 78}
{"SMILES": "CN(C)c1nccc(-c2cnn3ncccc23)n1", "assay": "binding", "conditions": "1 µM", "remaining binding [%]": 98}
